Screens as filed in PubChem BioAssay.
PREPL inhibitor = PREPL enzyme inhibitors, primary screen, biochemical, fluorescence polarization; AID 2751, 2010; actives 0.68% (n = 320,000); inhibition, % at 5.96 µM; recombinant PREPL, fluorescence polarization activity-based probe; in the data active means inhibition above about 43%;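 further: 0% = enzyme with DMSO and 100% = wells lacking enzyme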
Apaf-1 inh = inhibitors of human Apaf-1 apoptosome, primary screen, biochemical, DEVD-Rh110 fluorescence, uHTS; actives 0.71% (n = 330,000); Apoptotic protease-activating factor 1 (Homo sapiens), O14727; reconstituted apoptosome caspase-3 activity; inhibition, % at 20 µM; active means inhibition of at least 40% at 20 µM;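 further: plate controls were DMSO wells for no effect and DEVD-CHO caspase inhibitor wells for full effect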
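Medium: Hepes buffer, pH 7.5 / System: biochemical Apaf-1 apoptosome reconstitution / Measured by: Rh110 fluorescence, excitation 480 nm, emission 540 nm / Times: compound with Apaf-1, dATP, procaspase-3 30 min, then 50 min reaction, room temperature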
UBC13 polyUb = UBC13 polyubiquitin chain formation inhibitors, primary screen, biochemical, TR-FRET, uHTS; Ubiquitin-conjugating enzyme E2 N (Homo sapiens), P61088; inhibition, % at 20 µM; actives 0.47% (n = 330,000); AID 485273, 2010; in the data active means inhibition above about 45%, passing the limit was not always enough
Target sequence (P61088 whole entry, looked up): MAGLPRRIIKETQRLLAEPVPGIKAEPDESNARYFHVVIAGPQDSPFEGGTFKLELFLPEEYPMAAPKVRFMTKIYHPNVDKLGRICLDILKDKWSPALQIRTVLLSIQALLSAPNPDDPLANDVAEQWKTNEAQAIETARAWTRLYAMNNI
UCH37 inh = inhibitors of human UCH37 deubiquitinase, primary screen, biochemical, Ub-AMC cleavage, fluorescence. Ubiquitin carboxyl-terminal hydrolase isozyme L5 (Homo sapiens), Q9Y5K5. purified proteasome/UCH37. inhibition, % (concentration not given with the values). actives 0.33% (n = 330,000);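 active means mean inhibition over replicate wells above about 20%, limit read from the data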;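 further: 0% = compound-free wells with enzyme and 100% = wells lacking proteasome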
Target sequence (Q9Y5K5 whole entry, looked up): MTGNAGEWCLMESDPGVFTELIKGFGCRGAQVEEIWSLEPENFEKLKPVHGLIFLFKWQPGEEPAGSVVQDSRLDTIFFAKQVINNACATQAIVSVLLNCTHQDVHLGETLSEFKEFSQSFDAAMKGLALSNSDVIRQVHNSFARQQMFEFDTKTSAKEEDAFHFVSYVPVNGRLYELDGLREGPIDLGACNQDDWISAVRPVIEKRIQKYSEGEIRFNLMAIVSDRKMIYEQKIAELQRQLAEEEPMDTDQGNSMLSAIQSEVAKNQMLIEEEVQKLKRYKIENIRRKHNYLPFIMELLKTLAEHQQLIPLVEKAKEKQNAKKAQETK
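Signal – fluorescence, ex 355 nm, em 460 nm · System – Proteasome-bound UCH37 · Input – 0.15 nM proteasome as dispensed · Timing – 30 min preincubation with enzyme, 25 min cleavage at room temperature · Read-out basis – percent inhibition of cleavage signal versus uninhibited and no-proteasome wells · Medium – Tris-HCl pH 7.4 with ATP-MgCl2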
* hit, by the source's call. An excerpt weighted towards active compounds, which were near 1.5% of everything screened.

How did CN(C)C(=S)Nn1c(-c2ccccc2)nc2ccccc2c1=O do in these assays?
PREPL inhibitor: -3.2; Apaf-1 inh: -10.8; UBC13 polyUb: 1.5; UCH37 inh: 25.1*

How did COc1cccc(C=NNC(=S)Nc2cccc(C(=O)O)c2)c1O do in these assays?
UCH37 inh: -5.8

Results for CCN(CC)C(=O)C1=C(C)NC(=S)NC1c1ccc(C)s1 (stereo not drawn) ?
PREPL inhibitor: -1.7; Apaf-1 inh: -1.9; UBC13 polyUb: -2.0; UCH37 inh: 1.6

How did CCC(O)CC(C(=O)NNc1ccccc1)C(=O)NNc1ccccc1 (stereo not drawn) do in these assays?
PREPL inhibitor: 4.3; Apaf-1 inh: 0.8; UBC13 polyUb: -0.2; UCH37 inh: 30.2*

What do the screens show for `O=C(N/N=C/C=C/c1ccco1)c1cnccn1`?
PREPL inhibitor: 0.4; Apaf-1 inh: -11.2; UBC13 polyUb: -10.9

How did Cc1cc(C)nc(NN=Cc2sccc2C)n1 do in these assays?
UCH37 inh: 7.4

How did CCCCCCSc1ccc(-c2nc3ccc(C)cn3c2NC2CCCCC2)cc1 do in these assays?
PREPL inhibitor: -1.7; Apaf-1 inh: 20.1; UBC13 polyUb: 30.4; UCH37 inh: -356.8

Results for CCC(CO)Oc1cc(NCc2ccccc2)c2ncn(C(C)C)c2c1 (stereo not drawn) ?
PREPL inhibitor: 39.4; Apaf-1 inh: 32.7; UBC13 polyUb: 2.4; UCH37 inh: 6.6

Results for O=S1(=O)N=C(N(CCO)N=C/C=C/c2ccccc2)c2ccccc21 ?
UCH37 inh: -6.0

What do the screens show for `Cc1ccc(C=NNC(=O)c2ccc3nc[nH]c3c2)o1`?
UCH37 inh: 11.5

What do the screens show for `COC(=O)c1c(C)[nH]c(O)c1C=Nc1ccc(C(C)C)cc1`?
PREPL inhibitor: 47.0*; Apaf-1 inh: 21.5; UBC13 polyUb: -13.0

What do the screens show for `O=[N+]([O-])c1cccc(-c2cn(-c3ccccc3)c(=S)[nH]2)c1`?
PREPL inhibitor: 9.9; Apaf-1 inh: -16.6; UBC13 polyUb: -4.6; UCH37 inh: 2.2

Results for CCn1c(/C=C/N(C)c2ccccc2)[n+](CC)c2ccc(Cl)cc21 ?
PREPL inhibitor: 31.4; Apaf-1 inh: -1.5; UBC13 polyUb: -3.3; UCH37 inh: 22.8*

What do the screens show for `CCN1CCN(Cc2ccc(NC(=O)c3cc(NC(=O)c4cc5cccc(OC)c5o4)cc(OC)c3)cc2C(F)(F)F)CC1`?
PREPL inhibitor: -23.2; Apaf-1 inh: 63.1*; UBC13 polyUb: 39.7; UCH37 inh: 0.8

What do the screens show for `O=C(Nc1ccc2nc(-c3cccs3)[nH]c2c1)c1cccs1`?
PREPL inhibitor: 9.4; Apaf-1 inh: 2.4; UBC13 polyUb: -5.2; UCH37 inh: -9.6

What do the screens show for `CC(=O)N(Cc1cc(=O)[nH]c2ccccc12)c1cccc(C)c1`?
PREPL inhibitor: -6.7; Apaf-1 inh: 9.2; UBC13 polyUb: 3.2; UCH37 inh: -2.3

What do the screens show for `COc1ccc(C=NN2C(=O)CN(C(=O)c3ccccc3)C2c2ccc(OC)cc2)cc1` (stereo not drawn)?
UCH37 inh: 3.3

Results for Cc1oc2c(c1C(=O)NCc1cccnc1)C(=O)c1ccccc1C2=O ?
PREPL inhibitor: 19.3; Apaf-1 inh: 86.1*; UBC13 polyUb: -146.8; UCH37 inh: 21.9*

How did CCN(CC)C(=O)c1[nH]cnc1C(=O)N[C@@H](C)C(=O)OC(C)(C)C do in these assays?
PREPL inhibitor: -3.2; Apaf-1 inh: 8.2; UBC13 polyUb: 3.1; UCH37 inh: 31.8*

What do the screens show for `COc1ccc(-c2cc(C(=O)OCC(=O)NC3CC3)c3ccccc3n2)cc1`?
PREPL inhibitor: 6.2; Apaf-1 inh: 9.9; UBC13 polyUb: 35.9; UCH37 inh: -105.3

What do the screens show for `C#CCOCCOCCOCCNc1nc(N2CCOCC2)nc(N2CCN(C(=O)[C@H](Cc3cc4ccccc4[nH]3)n3cc([C@@H](N)Cc4ccc(O)cc4)nn3)CC2)n1`?
PREPL inhibitor: 20.6; Apaf-1 inh: 12.6; UBC13 polyUb: 8.6; UCH37 inh: 23.4*

What do the screens show for `CCOC(=O)Cn1c(COc2ccccc2OC)[n+](C)c2ccccc21`?
PREPL inhibitor: -7.0; Apaf-1 inh: -7.3; UBC13 polyUb: 4.7; UCH37 inh: 4.6

What do the screens show for `Cc1ccc(C(=O)NN=C/C=C/c2ccccc2)o1`?
UCH37 inh: 21.1*

How did Cc1ccc(NC2=CC(=NS(=O)(=O)c3cccs3)c3ccccc3C2=O)cc1 do in these assays?
UCH37 inh: 22.3*

Results for Cc1cc(C)cc(N(CC(=O)NCc2ccc(F)cc2)C(=O)c2snc(C(N)=O)c2N)c1 ?
PREPL inhibitor: 8.9; Apaf-1 inh: 7.2; UBC13 polyUb: 11.8; UCH37 inh: -73.5

Results for CCOC(=O)NC(=O)/C(C#N)=C\Nc1sccc1C(=O)OC ?
PREPL inhibitor: 11.1; Apaf-1 inh: 1.7; UBC13 polyUb: -6.7; UCH37 inh: 28.2*

What do the screens show for `COc1cccc(OC)c1-c1nn2c(-c3cc(-c4ccccc4)n[nH]3)nnc2s1`?
PREPL inhibitor: 27.9; Apaf-1 inh: 53.1*; UBC13 polyUb: 25.2

Results for CCN1CCCC1CNC(=O)c1cc2c(-c3cccc(OC)c3)nn(C)c2s1 (stereo not drawn) ?
PREPL inhibitor: -40.8; Apaf-1 inh: 1.2; UBC13 polyUb: 39.0; UCH37 inh: -75.9

Results for CCc1ccc(N2CC(C(=O)NN=Cc3cccc([N+](=O)[O-])c3)CC2=O)cc1 (stereo not drawn) ?
UCH37 inh: 3.1

Results for Oc1c(Cl)cc(Cl)cc1Sc1cc(Cl)cc(Cl)c1O ?
PREPL inhibitor: 48.0*; Apaf-1 inh: 18.5; UBC13 polyUb: 2.8

How did N#C/C(=C(/O)CSc1ccccc1C(=O)O)c1nc2ccccc2s1 do in these assays?
PREPL inhibitor: 4.7; Apaf-1 inh: 25.1; UBC13 polyUb: -8.0; UCH37 inh: 20.6*

What do the screens show for `COc1ccc(NC(=O)c2cc3n(n2)C(C(F)(F)F)CC(c2ccc4c(c2)OCO4)N3)cc1OC` (stereo not drawn)?
PREPL inhibitor: 46.2*; Apaf-1 inh: 3.7; UBC13 polyUb: 21.4; UCH37 inh: 4.2

How did Nc1ccc(N=Nc2ccccc2)c2ccccc12 do in these assays?
PREPL inhibitor: 19.5; Apaf-1 inh: 18.9; UBC13 polyUb: -138.8; UCH37 inh: 1.1

What do the screens show for `Cc1nc(N)sc1C(=O)N/N=C/c1ccccc1[N+](=O)[O-]`?
PREPL inhibitor: 1.8; Apaf-1 inh: 2.2; UBC13 polyUb: 94.8*

How did O=C1C(NS(=O)(=O)c2cccs2)=C(N2CCOCC2)C(=O)c2ccccc21 do in these assays?
PREPL inhibitor: 15.3; Apaf-1 inh: 11.8; UBC13 polyUb: -70.7; UCH37 inh: 8.7

What do the screens show for `Cc1ccc(C)c2[nH]c(=O)c(C(c3nnnn3Cc3ccccc3)N3CCc4ccccc4C3)cc12` (stereo not drawn)?
PREPL inhibitor: 0.6; Apaf-1 inh: 67.3*; UBC13 polyUb: 3.7; UCH37 inh: 0.0

What do the screens show for `O=C(COc1cccc2cccnc12)NN=C1SCC(=O)N1Cc1ccccc1`?
UCH37 inh: 3.7

Results for Clc1nssc1=Nc1ccc(Br)cc1 ?
UCH37 inh: 3.7

What do the screens show for `Nc1ncnc2oc(-c3ccco3)c(-c3ccco3)c12`?
PREPL inhibitor: 19.9; Apaf-1 inh: 1.0; UBC13 polyUb: 61.0*; UCH37 inh: -99.6
